Measurements reported in paper PMC8399557 (Journal of medicinal chemistry, 2020).

How the values were obtained:
Format in all cases: physicochemical
[1] = Solvolytic stability of difluoro-dioxaborinins by 19F NMR in water/DMSO; settings: for relative solvolytic stability (in words): comparison among Figure 2 / Table 1 compounds, 10% water/90% DMSO; for Stability (t1/2, h) 10% H2O/90% DMSO / Stability (t1/2, h) 90% H2O/10% DMSO: solvolysis half-life, 19F NMR, 25 °C; for Stability (t1/2, h) 10% H2O/90% DMSO: 10% H2O/90% DMSO (5.55 M H2O); for Stability (t1/2, h) 90% H2O/10% DMSO: 90% H2O/10% DMSO (50 M H2O); for Fold increase in stability (90% to 10% H2O): solvolysis in 5.5 M H2O vs. 50 M H2O; for times more resistant to solvolysis than 1: in 50 M H2O; for fold more rapid solvolysis than 5: determined in 5.55 M H2O
Summary of the method: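 Test compound was held in 10% or 90% aqueous DMSO, with aqueous portions in 1X PBS (pH 7.4, 10 mM), and 19F NMR spectra were integrated over time. The fraction of 19F on the test compound was taken as its integral divided by the sum of all fluoride integrals. Fractions versus time were fitted to P = exp(−k*t), and half-lives were derived from k.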

[2] = Optical properties; settings: for Abs (nm) / Em (nm) / Extinction Coefficient (cm^−1M^−1) / Stokes Shift (nm): in methanol; for Quantum yield (%, in Methanol): quinine bisulfate as the reference
[3] = Water solubility judged by silica TLC with water as the mobile phase

solvolysis in the absence of water ([1]; 100% DMSO) | fraction decomposed at 110 min (one F-18 half-life) post i.v. injection ([1]; assuming the in vitro solvolysis rate translates in vivo) [%] | Stability (t1/2, h) 10% H2O/90% DMSO [1] [h] | Stability (t1/2, h) 90% H2O/10% DMSO [1] [h] | Fold increase in stability (90% to 10% H2O) [1] [fold] | Abs (nm) [2] [nm] | Em (nm) [2] [nm] | Extinction Coefficient (cm^−1M^−1) [2] | Stokes Shift (nm) [2] [nm] | times more resistant to solvolysis than 1 [1] [times] | fold more rapid solvolysis than 5 [1] [fold] | Quantum yield (%, in Methanol) [2] [%] | solvolysis half-life compared with F-18 nuclear decay half-life ([1]; Table 1 conditions) [h] | SMILES | relative solvolytic stability (in words) [1] | water solubility (in words) [3]
not observed | 37 | 7.63 ± 0.18 | 2.73 ± 0.02 | 2.8 | 279 | 305 | 9,180 cm^−1M^−1 | 26 |  |  |  |  | CC1=CC(C)=[O+][B-](F)(F)O1 [Compound 1, 2,2-Difluoro-4,6-dimethyl-2H-1λ^3,3,2λ^4-dioxaborinine] | second most rapid difluoro-dioxaborinin to undergo aqueous solvolysis | water solubility that allowed them to be resolved on silica TLC with water as the mobile phase
 |  | 53.9 ± 1.1 | 17.1 ± 0.7 | 3.2 | 303 | 307 | 12,200 cm^−1M^−1 | 4 | 6.2 |  |  |  | CC1=[O+][B-](F)(F)OC(C)=C1C [Compound 2, 2,2-Difluoro-4,5,6-trimethyl-2H-1λ^3,3,2λ^4-dioxaborinine] |  | water solubility that allowed them to be resolved on silica TLC with water as the mobile phase
 |  | 53.9 ± 1.5 | 15.2 ± 0.5 | 3.5 | 303 | 306 | 12,000 cm^−1M^−1 | 3 | 5.6 |  |  |  | CCC1=C(C)O[B-](F)(F)[O+]=C1C [Compound 3, 5-Ethyl-2,2-difluoro-4,6-dimethyl-2H-1λ^3,3,2λ^4-dioxaborinine] |  | water solubility that allowed them to be resolved on silica TLC with water as the mobile phase
 |  | 24.6 ± 0.5 | 5.19 ± 0.15 | 4.7 | 301 | 307 | 12,600 cm^−1M^−1 | 6 | 1.9 |  |  |  | CCOC(=O)CCC1=C(C)O[B-](F)(F)[O+]=C1C [Compound 6, Ethyl 3-(2,2-difluoro-4,6-dimethyl-2H-1λ^3,3,2λ^4-dioxaborinin-5-yl)propanoate] |  | water solubility that allowed them to be resolved on silica TLC with water as the mobile phase
 |  | 11.9 ± 0.4 |  |  | 430 | 512 | 50,800 cm^−1M^−1 | 82 |  | 33 | 3.0 |  | COc1cc(/C=C/C2=CC(/C=C/c3ccc(OC(=O)c4c(F)cc(F)cc4F)c(OC)c3)=[O+][B-](F)(F)O2)ccc1OC(=O)c1c(F)cc(F)cc1F [Compound 9, ((1E,1′E)-(2,2-difluoro-2H-1λ^3,3,2λ^4-dioxaborinine-4,6-diyl)bis(ethene-2,1-diyl))bis(2-methoxy-4,1-phenylene) bis(2,4,6-trifluorobenzoate)] |  | 
 |  | 16.0 ± 0.2 |  |  | 434 | 509 | 54,000 cm^−1M^−1 | 75 |  | 24 | 3.1 |  | COc1cc(/C=C/C2=CC(/C=C/c3ccc(OC(=O)CCN4C(=O)C=CC4=O)c(OC)c3)=[O+][B-](F)(F)O2)ccc1OC(=O)CCN1C(=O)C=CC1=O [Compound 10, ((1E,1′E)-(2,2-difluoro-2H-1λ^3,3,2λ^4-dioxaborinine-4,6-diyl)bis(ethene-2,1-diyl))bis(2-methoxy-4,1-phenylene) bis(3-(2,5-dioxo-2,5-dihydro-1H-pyrrol-1-yl)propanoate)] |  | 
 |  | 4.46 ± 0.05 |  |  | 325 | 328 | 19,800 cm^−1M^−1 | 3 |  |  |  | > 1.83 | CC1=CC(c2ccccc2)=[O+][B-](F)(F)O1 [Compound 14, 2,2-Difluoro-4-methyl-6-phenyl-2H-1λ^3,3,2λ^4-dioxaborinine] | least stable | 
 |  | 33.7 ± 1.1 | 6.75 ± 0.19 | 5.0 | 303 | 307 | 12,000 cm^−1M^−1 | 4 | 2.5 |  |  |  | CC1=C2CCCCC2=[O+][B-](F)(F)O1 [Compound 15, 2,2-Difluoro-4-methyl-5,6,7,8-tetrahydro-2H-1λ^3,2λ^4-benzo[e][1,3,2]dioxaborinine] |  | water solubility that allowed them to be resolved on silica TLC with water as the mobile phase
